Results as given in PMC5548968 (Clinical cancer research : an official journal of the …, 2016).

What was measured:
phospho-PLCγ2(Y1217) = assay type: in vivo, C57BL/6 mice; conditions: 0.16mg/mL drinking water, one or four weeks, ex vivo anti-IgM
In short: (§1)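 C57BL/6 recipients received 1 × 10^7 Eμ-TCL1 leukemic cells. Drinking water with 0.16mg/mL test compound or vehicle began once blood CD5+/CD19+ cells reached ≥10%. After 1 or 4 weeks, splenocytes were stimulated ex vivo with anti-IgM. Cells were stained for B220, CD3, pPLCγ2(Y1217) (n=7/group) or pS6(S235/236) (n=14/group). Median fluorescence was read in B220+CD3− cells as % change versus vehicle, by normalised unpaired t-test.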

TEC = conditions: read-out: concentration inhibiting TEC; biochemical kinase assays; cited from earlier work
phospho-ERK(T202/Y204) = assay: NSG primary CLL xenograft model, pERK in CLL cells from spleen; assay type: in vivo, NSG mice; conditions: drinking water 0.3 or 0.16mg/mL, three weeks
In short: (§2)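 Human CLL patient MNCs were Ficoll-isolated and viably frozen. They were transferred at 1 × 10^8 cells/mouse into busulfan-primed NSG mice. Drinking-water dosing (0.3 or 0.16mg/mL; 0.06mg/mL in select experiments) started day −1, with vehicle controls. After 3 weeks, splenocytes were sieved, ACK-lysed, fixed (4% paraformaldehyde), permeabilised (90% methanol) and stained for pPLCγ2(Y759), pERK(T202/Y204) or Ki-67 against isotype controls. Mice were averaged per patient and compared by paired t-test.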

human CLL cells [1] = assay: NSG primary CLL xenograft model, tumor burden in the spleen; assay type: in vivo, NSG mice; conditions: drinking water, three weeks
In short: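 Spleen tumour burden in NSG mice engrafted with 1 × 10^8 primary CLL MNCs after busulfan priming. Mice got treated or vehicle drinking water from day −1 for 3 weeks. Homogenised, sieved, ACK-lysed splenocytes were surface-stained (CD45, CD19, CD3, CD5) and analysed by flow cytometry. Burden is the percentage of CLL cells among human CD45+ cells. Per-patient averages were compared by paired t-test.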

ITK = target: T1, ITK (Homo sapiens, UniProt Q08881); assay: DiscoverRx KINOMEscan competition binding assay, ITK; conditions: 1μM compound
T1 sequence (Q08881 1-620): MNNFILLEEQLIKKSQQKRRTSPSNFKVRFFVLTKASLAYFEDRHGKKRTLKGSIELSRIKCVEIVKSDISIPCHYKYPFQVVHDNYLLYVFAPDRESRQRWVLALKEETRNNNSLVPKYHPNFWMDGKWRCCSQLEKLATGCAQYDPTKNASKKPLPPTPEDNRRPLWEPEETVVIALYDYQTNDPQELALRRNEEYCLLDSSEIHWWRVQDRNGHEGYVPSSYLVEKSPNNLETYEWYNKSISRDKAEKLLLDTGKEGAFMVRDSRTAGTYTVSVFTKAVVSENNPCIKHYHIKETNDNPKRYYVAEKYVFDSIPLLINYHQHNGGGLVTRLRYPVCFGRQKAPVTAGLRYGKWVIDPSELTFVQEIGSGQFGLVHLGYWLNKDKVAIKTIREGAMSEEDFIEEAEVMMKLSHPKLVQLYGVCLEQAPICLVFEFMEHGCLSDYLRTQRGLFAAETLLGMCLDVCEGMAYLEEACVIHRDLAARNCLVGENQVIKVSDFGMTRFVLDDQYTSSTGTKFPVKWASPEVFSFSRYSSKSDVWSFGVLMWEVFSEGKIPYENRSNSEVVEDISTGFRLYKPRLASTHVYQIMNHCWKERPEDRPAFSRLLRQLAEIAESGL

phospho-S6(S235/236) [2] = assay: in vitro phospho-flow in CLL patient MNCs, phospho-S6; assay type: cell-based, human; conditions: 1μM, one hour
In short: (§3)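 Primary CLL patient MNCs (n=5 patients) were treated in culture with or without 1μM test compound for 1 hour. Cells were fixed in 4% paraformaldehyde, permeabilised in 90% methanol and stained for phospho-PLCγ2(Y759), phospho-S6(S235/236) or phospho-p65(S529) with isotype controls. Flow cytometry gave the percent of CLL cells positive for each readout.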

phospho-p65(S529) = assay: in vitro phospho-flow in CLL patient MNCs, phospho-NF-κB p65; assay type: cell-based, human; conditions: 1μM, one hour
In short: as §3

BTK = conditions: read-out: IC50 BTK; as previously reported; cited from earlier work
phospho-S6(S235/236) [3] = assay type: in vivo, C57BL/6 mice; conditions: 0.16mg/mL drinking water, one or four weeks, ex vivo anti-IgM
In short: as §1

murine BTK = murine BTK (Mus musculus, UniProt P35991); assay: BTK occupancy probe ELISA, TCL1 adoptive transfer model splenocytes; assay type: in vivo; conditions: 0.16mg/mL drinking water, one or four weeks
murine BTK, sequence (P35991 whole entry): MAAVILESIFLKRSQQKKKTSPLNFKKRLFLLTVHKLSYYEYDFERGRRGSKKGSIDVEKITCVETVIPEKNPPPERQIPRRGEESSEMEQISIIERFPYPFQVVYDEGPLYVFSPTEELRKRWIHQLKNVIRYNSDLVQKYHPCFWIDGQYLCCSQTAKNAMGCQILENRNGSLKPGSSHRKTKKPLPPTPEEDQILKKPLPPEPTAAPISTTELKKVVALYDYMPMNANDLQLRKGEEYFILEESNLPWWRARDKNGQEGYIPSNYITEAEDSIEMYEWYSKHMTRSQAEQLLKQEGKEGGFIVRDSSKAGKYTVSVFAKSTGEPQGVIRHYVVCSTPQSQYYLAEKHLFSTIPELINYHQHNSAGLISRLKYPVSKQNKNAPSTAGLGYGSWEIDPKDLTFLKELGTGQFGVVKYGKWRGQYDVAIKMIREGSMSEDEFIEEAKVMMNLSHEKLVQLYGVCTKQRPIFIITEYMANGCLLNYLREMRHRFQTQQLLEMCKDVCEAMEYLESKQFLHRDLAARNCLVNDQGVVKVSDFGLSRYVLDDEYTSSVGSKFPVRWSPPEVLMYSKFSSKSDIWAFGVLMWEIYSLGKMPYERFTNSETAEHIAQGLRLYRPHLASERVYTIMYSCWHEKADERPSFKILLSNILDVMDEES

phospho-BTK(Y223) [4] = assay type: in vivo, C57BL/6 mice; conditions: 0.16mg/mL drinking water, one or four weeks, ex vivo anti-IgM
[5] = system: BCR signaling (CD69 expression); assay type: in vivo, C57BL/6 mice; conditions: for effective dose (CD69 expression): oral gavage 0.1 to 30mg/kg, splenocytes 3 hours after dose, anti-IgM 18 h
In short: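 Female C57BL/6 mice (5/group/dose) were gavaged with vehicle or test compound at 0.1–30mg/kg. Splenocytes were taken 3 hours later and stimulated with goat anti-mouse IgM at 10μg/mL for 18 hours (37°C, 5% CO2). After Fc blocking, cells were stained for CD19 and CD69, with 7-AAD to exclude dead cells. CD69 on >5,000 gated CD19+ cells per sample was measured by flow cytometry.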

phospho-BTK(Y223) [6] = assay: in vitro phospho-flow in CLL patient MNCs, phospho-BTK; assay type: cell-based, human; conditions: 1μM, one hour
phospho-PLCγ2(Y759) = assay: NSG primary CLL xenograft model, pPLCγ2 in CLL cells from spleen; assay type: in vivo, NSG mice; conditions: drinking water 0.3 or 0.16mg/mL, three weeks
In short: as §2

human CLL cells [7] = assay: NSG primary CLL xenograft model, circulating CLL cell count per μL blood; assay type: in vivo, NSG mice; conditions: drinking water, three weeks, whole blood
In short: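 Whole blood came from CLL-engrafted NSG mice after 3 weeks of treated or vehicle drinking water started at busulfan priming (day −1). Absolute human CLL cells (CD45+/CD19+/CD5+) per μL were counted by flow cytometry with counting beads. Values are averages of 2–5 mice per donor patient, compared by paired t-test.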

human CLL cells [8] = assay: NSG primary CLL xenograft model, CLL cell proliferation; assay type: in vivo, NSG mice; conditions: drinking water, three weeks, spleen
In short: as §2

ERBB4 = conditions: read-out: concentration inhibiting ERBB4; biochemical kinase assays; cited from earlier work
[9] = system: 395 wild-type human kinases; assay: DiscoverRx KINOMEscan ATP site dependent competition binding assay, kinase panel; conditions: 1μM compound
[10] = system: BCR stimulation by anti-IgM (CD69) in CLL patient MNCs; assay type: cell-based, human; conditions: 1μM pretreatment 3 hours, anti-IgM 18 h
[11] = system: kinases containing a conserved cysteine residue that aligns with the Cys481 in BTK; conditions: cited from earlier work

Structure (SMILES): CC#CC(=O)N1CCC[C@H]1c1nc(-c2ccc(C(=O)Nc3ccccn3)cc2)c2c(N)nccn12 [acalabrutinib, Acalabrutinib]
- median change in phosphorylation of PLCγ2 vs vehicle (phospho-PLCγ2(Y1217)): −22%
- median change in phosphorylation of ERK vs vehicle (phospho-ERK(T202/Y204)): −79%
- median change in human CLL cells in the murine spleen (tumor burden) vs vehicle (human CLL cells [1]): −33%
- inhibition of ITK (ITK): not significantly inhibited
- median change in phosphorylation of S6 (phospho-S6(S235/236) [2]): −20%
- median change in phosphorylation of NF-κB (p65) (phospho-p65(S529)): −26%
- IC50 (BTK): 5.1 nM
- median change in pS6 induction vs vehicle (phospho-S6(S235/236) [3]): −35%
- drug occupancy of murine BTK (murine BTK): ≥ 90%
- median change in auto-phosphorylation of BTK vs vehicle (phospho-BTK(Y223) [4]): −31%
- effective dose (CD69 expression) [5]: 1.3 mg/kg
- inhibition of BCR signaling (CD69 expression) compared with ibrutinib ([5]; oral, 1mg/kg and 3mg/kg): significantly more than ibrutinib
- median change in MFI of pBTK (autophosphorylation site) (phospho-BTK(Y223) [6]): −15%
- median change in phosphorylation of PLCγ2 vs vehicle (phospho-PLCγ2(Y759)): −68%
- median change in CLL cells per μL of blood vs vehicle (human CLL cells [7]): +0.76%
- median change in Ki67 (CLL cell proliferation) vs vehicle (human CLL cells [8]): −50%
- IC50 (ERBB4): < 100 nM
- binding across kinase panel [9]: Minimal binding outside of BTK
- prevention of BCR stimulation by anti-IgM (CD69) [10]: significantly prevented BCR stimulation

Structure (SMILES): C=CC(=O)N1CCC[C@@H](n2nc(-c3ccc(Oc4ccccc4)cc3)c3c(N)ncnc32)C1 [ibrutinib, reference compound]
- IC50 (BTK): 1.5 nM
- effective dose (CD69 expression) [5]: 2.9 mg/kg
- IC50 values for all ten kinases with the conserved cysteine [11]: low nanomolar range
